{
  "source": "ChEMBL document CHEMBL4339193",
  "about": "“Phenotypic Screening-Based Identification of 3,4-Disubstituted Piperidine Derivatives as Macrophage M2 Polarization Modulators: An Opportunity for Treating Multiple Sclerosis” (J Med Chem, 2019)",
  "key": {"Mus musculus [1]": {"system": "Mus musculus", "assay": "(§1) Antiinflammatory activity in C57BL/6J mouse model of MOG (35 to 55 residues)/pertussis toxin/complete Freund's adjuvant-induced experimental allergic encephalomyelitis assessed as reduction in infiltration in spinal cord at 200 mg/kg, ig administered daily starting from 7 days post-immunization measured after 14 days post-immunization by H and E staining based microscopic analysis", "assay_type": "functional, organism-based", "how_it_was_run": "(§2)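 EAE mice dosed daily in saline from day 7 were perfused with PBS and fixed in 4% PFA on day 14; spinal cords were taken. For LFB, frozen OCT sections sat 3 h in 0.1% Luxol Fast Blue at 56-60°C, were differentiated in 0.05% lithium carbonate for 10-12 s, cleared in 70% ethanol, dehydrated and mounted. For H&E, paraffin sections were stained to assess inflammation.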"}, "RAW264.7 [2]": {"system": "RAW264.7", "assay": "Modulation of M2 polarization in mouse RAW264.7 cells assessed as up regulation of PPARGC1A mRNA expression at 300 nM measured after 24 hrs by qRT-PCR analysis", "assay_type": "functional, cell-based"}, "[3]": {"assay": "AUC (0 to infinity) in Sprague-Dawley rat at 10 mg/kg, iv administered as single dose by LC/MS analysis", "assay_type": "ADME, organism-based", "parameters": "dose 10 mg/kg, time infinity, route intravenous", "conditions": "in vivo", "how_it_was_run": "(§3)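 Single dose in rats; venous blood (100 µL) drawn at 0, 0.5, 1, 2, 4, 8 and 12 h, plasma separated by centrifugation and held at -20 °C. Compound measured by LC/MS; Cmax, Tmax, t1/2 and AUC derived from the concentration–time data.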"}, "Mus musculus [4]": {"system": "Mus musculus", "assay": "as §1, with “demyelination” for “infiltration”", "assay_type": "functional, organism-based", "how_it_was_run": "as §2"}, "[5]": {"assay": "AUC (0 to t) in Sprague-Dawley rat at 50 mg/kg, po administered as single dose via gavage by LC/MS analysis", "assay_type": "ADME, organism-based", "conditions": "in vivo", "how_it_was_run": "as §3"}, "[6]": {"target": "RAC-alpha serine/threonine-protein kinase (Mus musculus) (UniProt P31750)", "sequence (P31750 whole entry)": "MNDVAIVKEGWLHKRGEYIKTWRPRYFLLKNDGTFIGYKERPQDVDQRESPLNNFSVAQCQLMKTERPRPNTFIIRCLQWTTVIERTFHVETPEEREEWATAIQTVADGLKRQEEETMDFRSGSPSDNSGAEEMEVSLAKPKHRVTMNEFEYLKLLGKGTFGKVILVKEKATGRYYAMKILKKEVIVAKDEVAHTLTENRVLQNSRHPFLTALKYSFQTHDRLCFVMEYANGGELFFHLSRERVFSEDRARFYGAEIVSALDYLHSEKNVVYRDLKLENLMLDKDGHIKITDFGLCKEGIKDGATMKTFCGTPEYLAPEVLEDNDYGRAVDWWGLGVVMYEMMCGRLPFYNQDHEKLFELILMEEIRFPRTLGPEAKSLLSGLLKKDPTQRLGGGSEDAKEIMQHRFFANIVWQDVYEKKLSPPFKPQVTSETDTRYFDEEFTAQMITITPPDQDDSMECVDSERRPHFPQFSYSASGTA", "assay": "Stimulation of AKT phosphorylation at 308 residue in mouse RAW264.7 cells at 300 nM measured after 4 to 24 hrs by Western blot analysis", "assay_type": "cell-based", "how_it_was_run": "(§4)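 Cell lysates separated by SDS-PAGE, transferred to PVDF and probed for Akt, p-Akt(308), p-Akt(473), Stat3, p-Stat3(Y705), Stat6 and p-Stat6; ECL detection, GAPDH as loading control.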"}, "RAW264.7 [7]": {"system": "RAW264.7", "assay": "Inhibition of M1 polarization in mouse RAW264.7 cells assessed as down regulation of IL6 mRNA expression at 300 nM measured after 24 hrs by qRT-PCR analysis", "assay_type": "functional, cell-based"}, "BMDM [8]": {"system": "BMDM", "assay": "Modulation of M2 polarization in C57BL/6J mouse BMDM cells assessed as up regulation of YM1 expression at 300 nM measured after 4 to 24 hrs by Western blot analysis", "assay_type": "functional, cell-based", "how_it_was_run": "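BMDMs lysed in pH 7.6 buffer with 1% Triton X-100, phosphatase inhibitor and 1 mM PMSF. Proteins separated by SDS-PAGE, blotted to PVDF and probed with anti-Arg-1, anti-Ym1 or anti-TNF-α, then ECL detection; GAPDH as loading control.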"}, "BMDM [9]": {"system": "BMDM", "assay": "Antiinflammatory activity in LPS-induced C57BL/6J mouse BMDM cells assessed as suppression of M1 macrophage-stimulated Th1 cell population by measuring decrease in IFNgamma level at 300 nM measured after 48 hrs by ELISA", "assay_type": "functional, cell-based", "how_it_was_run": "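Supernatant collected from the 72 h coculture of CFSE-labelled naïve CD4+ T cells (anti-CD3/anti-CD28, 500 ng/ml each, 1:1) with BMDMs pretreated 48 h with 50 ng/ml LPS plus 300 nM compound. IFN-γ or IL-17A quantified by ELISA. Mean ± SEM, at least three independent experiments.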"}, "BMDM [10]": {"system": "BMDM", "assay": "Modulation of M2 polarization in C57BL/6J mouse BMDM cells assessed as up regulation of Fizz1 mRNA expression at 300 nM measured after 24 hrs by qRT-PCR analysis", "assay_type": "functional, cell-based", "how_it_was_run": "(§5)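 BMDMs treated 24 h with 300 nM compound at 37 °C, 5% CO2. Trizol RNA extraction, then qRT-PCR for Arg1, Mrc1 and Fizz1 mRNA. Mean ± SEM.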"}, "Mus musculus [11]": {"system": "Mus musculus", "assay": "as §1, with “effect on Treg cell population” for “reduction”, “spleen by measuring change” for “infiltration”, “CD4 level” for “spinal cord”, “13 to 19” for “14”, “flow cytometry” for “H and E staining based microscopic”", "assay_type": "functional, organism-based", "how_it_was_run": "(§6)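 MOG35-55/CFA EAE mice were dosed daily in saline from day 7 and sampled between days 13 and 19. Spleens and dLNs were mechanically dissociated to single cells. CNS cells came from collagenase IV digestion and a 70%/30% Percoll gradient. Cells were surface-stained with fluorochrome antibodies, including CD4, CD11b, CD11c and MHC-II, and analysed by flow cytometry.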"}, "Mus musculus [12]": {"system": "Mus musculus", "assay": "Inhibition of M1 polarization in C57BL/6J mouse model of MOG (35 to 55 residues)/pertussis toxin/complete Freund's adjuvant-induced experimental allergic encephalomyelitis assessed as CD86 level in CNS at 200 mg/kg, ig administered daily starting from 7 days post-immunization measured after 13 to 19 days post-immunization by flow cytometry analysis (reference value: 26.3%)", "assay_type": "functional", "parameters": "scale not given: the % may be the effect or the level left", "how_it_was_run": "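MOG35-55/CFA EAE mice were dosed daily in saline from day 7 and sampled between days 13 and 19. Cells came from spleen and dLN by mechanical dissociation and from CNS by collagenase IV/Percoll. They were stained for F4/80 with CD206 (M2) or CD86 (M1), and each was read by flow cytometry as a percentage of total F4/80+ macrophages.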"}, "Mus musculus [13]": {"system": "Mus musculus", "assay": "Antiinflammatory activity in C57BL/6J mouse model of MOG (35 to 55 residues)/pertussis toxin/complete Freund's adjuvant-induced experimental allergic encephalomyelitis assessed as effect on dendritic cell population in spleen by measuring change in CD11c level at 200 mg/kg, ig administered daily starting from 7 days post-immunization measured after 13 to 19 days post-immunization by flow cytometry analysis", "assay_type": "functional, organism-based", "how_it_was_run": "as §6"}, "BMDM [14]": {"system": "BMDM", "assay": "Modulation of M2 polarization in C57BL/6J mouse BMDM cells assessed as up regulation of Arg1 mRNA expression at 300 nM measured after 24 hrs by qRT-PCR analysis", "assay_type": "functional, cell-based", "how_it_was_run": "as §5"}, "[15]": {"assay": "Ratio of AUC (0 to t) to AUC (0 to infinity) in Sprague-Dawley rat at 10 mg/kg, iv administered as single dose […]", "assay_type": "ADME, organism-based", "conditions": "in vivo"}, "[16]": {"target": "Signal transducer and activator of transcription 3 (Mus musculus) (UniProt P42227)", "sequence (P42227 whole entry)": "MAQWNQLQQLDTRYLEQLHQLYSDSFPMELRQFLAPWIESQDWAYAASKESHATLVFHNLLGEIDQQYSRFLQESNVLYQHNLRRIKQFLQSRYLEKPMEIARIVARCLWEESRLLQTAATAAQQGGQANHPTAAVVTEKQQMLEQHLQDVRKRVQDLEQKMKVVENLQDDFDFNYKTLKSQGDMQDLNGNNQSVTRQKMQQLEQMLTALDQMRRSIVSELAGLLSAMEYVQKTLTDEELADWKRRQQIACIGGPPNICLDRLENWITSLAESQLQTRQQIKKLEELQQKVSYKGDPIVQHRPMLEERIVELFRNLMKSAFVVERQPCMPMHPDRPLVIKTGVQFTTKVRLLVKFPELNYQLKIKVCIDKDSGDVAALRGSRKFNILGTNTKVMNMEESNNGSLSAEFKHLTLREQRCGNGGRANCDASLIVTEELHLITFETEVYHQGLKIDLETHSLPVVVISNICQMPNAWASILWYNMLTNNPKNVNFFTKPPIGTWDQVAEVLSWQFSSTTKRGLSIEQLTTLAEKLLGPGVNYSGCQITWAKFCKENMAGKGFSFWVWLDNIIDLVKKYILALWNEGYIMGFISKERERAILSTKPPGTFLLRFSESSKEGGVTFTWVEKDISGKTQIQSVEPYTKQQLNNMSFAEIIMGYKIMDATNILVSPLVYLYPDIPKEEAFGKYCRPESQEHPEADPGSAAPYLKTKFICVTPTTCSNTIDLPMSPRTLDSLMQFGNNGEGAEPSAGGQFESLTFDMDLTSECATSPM", "assay": "Stimulation of STAT3 phosphorylation at Y705 residue in mouse RAW264.7 cells at 300 nM measured after 4 to 24 hrs by Western blot analysis", "assay_type": "cell-based", "how_it_was_run": "as §4"}, "RAW264.7 [17]": {"system": "RAW264.7", "assay": "Inhibition of M1 polarization in mouse RAW264.7 cells assessed as down regulation of IL6R mRNA expression at 300 nM measured after 24 hrs by qRT-PCR analysis", "assay_type": "functional, cell-based"}, "RAW264.7 [18]": {"system": "RAW264.7", "assay": "Inhibition of M1 polarization in mouse RAW264.7 cells assessed as down regulation of CD80 mRNA expression at 300 nM measured after 24 hrs by qRT-PCR analysis", "assay_type": "functional, cell-based"}, "BMDM [19]": {"system": "BMDM", "assay": "Inhibition of LPS-induced M1 polarization in C57BL/6J mouse BMDM cells assessed as down regulation of CD86 mRNA expression at 300 nM measured after 24 hrs by qRT-PCR analysis", "assay_type": "functional, cell-based", "how_it_was_run": "(§7)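 BMDMs pre-incubated 24 h with 50 ng/ml LPS to induce M1, then treated 24 h with 300 nM compound. Total RNA extracted with Trizol; Mcp1, Inos and Cd86 mRNA measured by qRT-PCR. Mean ± SEM.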"}, "BMDM [20]": {"system": "BMDM", "assay": "Inhibition of LPS-induced M1 polarization in C57BL/6J mouse BMDM cells assessed as down regulation of Mcp1 mRNA expression at 300 nM measured after 24 hrs by qRT-PCR analysis", "assay_type": "functional, cell-based", "how_it_was_run": "as §7"}},
  "note": "Active and inactive are the calls of the source. The rule behind the calls is not given here.",
  "data": [
    {"smiles": "Cl.Cn1ncc(Cl)c1-c1ccc(C(=O)N[C@@H]2CNCC[C@H]2c2cccc(F)c2)cc1", "values": [
      {"measurement": "Activity", "setting": "Mus musculus [1]", "result": "Active"},
      {"measurement": "Activity", "setting": "RAW264.7 [2]", "result": "Active"},
      {"measurement": "AUC(0-inf)", "setting": "[3]", "result": 1.87, "unit": "µg·h/mL"},
      {"measurement": "Activity", "setting": "Mus musculus [4]", "result": "Active"},
      {"measurement": "AUC(0-t)", "setting": "[5]", "result": 4.67, "unit": "µg·h/mL"},
      {"measurement": "Activity", "setting": "[6]", "result": "Active"},
      {"measurement": "inhibition", "setting": "RAW264.7 [7]", "result": "Active"},
      {"measurement": "Activity", "setting": "BMDM [8]", "result": "Active"},
      {"measurement": "Activity", "setting": "BMDM [9]", "result": "Active"},
      {"measurement": "Activity", "setting": "BMDM [10]", "result": "Active"},
      {"measurement": "Activity", "setting": "Mus musculus [11]", "result": "inactive"},
      {"measurement": "Activity", "setting": "Mus musculus [12]", "result": 16.6, "unit": "%"},
      {"measurement": "Activity", "setting": "Mus musculus [13]", "result": "inactive"},
      {"measurement": "Activity", "setting": "BMDM [14]", "result": "Active"},
      {"measurement": "Ratio AUC", "setting": "[15]", "result": 98.75, "unit": "%"},
      {"measurement": "Activity", "setting": "[16]", "result": "Active"},
      {"measurement": "inhibition", "setting": "RAW264.7 [17]", "result": "Active"},
      {"measurement": "inhibition", "setting": "RAW264.7 [18]", "result": "Active"},
      {"measurement": "inhibition", "setting": "BMDM [19]", "result": "Active"},
      {"measurement": "inhibition", "setting": "BMDM [20]", "result": "Active"}
    ]}
  ]
}
